Values joined by “and” are separate entries in the source; they are usually repeats but may differ in a detail not shown here. Equal entries are not always repeated.
Legend:
Rattus norvegicus [1] = test: Percent change in high density lipoproteins cholesterol concentration in serum from hypercholesterolemic rats at dose 50 mg/kg (po); type: functional
Summary of the method: (§1)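 Rats were fed 1.5% cholesterol/0.5% cholic acid diet for 7 days, with compounds given by gavage over the last 4 days as a 0.5% Methocel suspension (0.5 mL/100 g). Rats were fasted overnight, killed on day 8 and bled under light CO₂ anesthesia. HDL was isolated by heparin-MnCl₂ precipitation (8000 rpm, 15 min, 4 °C). Total and HDL cholesterol were measured enzymatically-colorimetrically; % change vs control.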

Rattus norvegicus [2] = test: Percent increase in liver weight in rats when administered perorally; type: functional
Rattus norvegicus [3] = test: Percent change in total cholesterol concentration in serum from hypercholesterolemic rats at dose 50 mg/kg (po); type: functional
Rattus norvegicus [4] = test: Percent change in total cholesterol concentration in serum from hypercholesterolemic rats at dose 23 mg/kg (po); type: functional; summary of the method: as §1
Rattus norvegicus [5] = test: Percent change in high density lipoproteins cholesterol concentration in serum from hypercholesterolemic rats at dose 23 mg/kg (po); type: functional; summary of the method: as §1
Rattus norvegicus [6] = test: Percent increase in liver weight in rats when a 50 mg/Kg dose was administered; type: functional
Rattus norvegicus [7] = organism: Rattus norvegicus; test: Compound was tested in vitro for inhibition of Cholesterol biosynthesis in rat liver slices, % inhibition of [14C]-acetate incorporation in cholesterol at 2 e10-4 concentration; type: functional
Summary of the method: (§2)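 Liver slices (250 mg) from fed male rats were incubated in Krebs-Ringer bicarbonate, pH 7.4, with 4 mM [2-¹⁴C]acetate under 95% O₂-5% CO₂. Compounds were tested at a final 2 × 10⁻⁴ M, or 5 × 10⁻⁵ M for one compound. ¹⁴C incorporation into cholesterol and into petroleum-ether-soluble nonsaponifiable neutral lipids gave % inhibition; mean of four determinations.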

Rattus norvegicus [8] = test: Percent change in triglyceride concentration in serum from normocholesterolemic rats at dose 50 mg/kg (po)
Rattus norvegicus [9] = test: Percent change in low density lipoproteins cholesterol concentration in serum from normocholesterolemic rats at dose 50 mg/kg (po)
Rattus norvegicus [10] = organism: Rattus norvegicus; test: Compound was tested in vitro for inhibition of Cholesterol biosynthesis in rat liver slices, % inhibition of [14C]acetate incorporation in neutral lipids at 2 e10-4 concentration; type: functional; summary of the method: as §2
[11] = Percent change in high density lipoprotein cholesterol
Rattus norvegicus [12] = test: Percent change in high density lipoproteins cholesterol concentration in serum from hypercholesterolemic rats at dose 45 mg/kg (po); type: functional; summary of the method: as §1
Rattus norvegicus [13] = test: Percent change in total cholesterol concentration in serum from hypercholesterolemic rats at dose 45 mg/kg (po); type: functional
Rattus norvegicus [14] = test: Percent change in total cholesterol concentration in serum from hypercholesterolemic rats at dose 35 mg/kg (po); type: functional
Rattus norvegicus [15] = test: Percent change in high density lipoproteins cholesterol concentration in serum from hypercholesterolemic rats at dose 35 mg/kg (po); type: functional; summary of the method: as §1

| Structure (SMILES) | Change (Rattus norvegicus [1]) | Change (Rattus norvegicus [2]) | Change (Rattus norvegicus [3]) | other results |
| --- | --- | --- | --- | --- |
| O=C1c2ccccc2CCC1n1ccnc1 (configuration not stated) | 94% | 13% | -34% |  |
| O=C1c2ccc(O)cc2CCC1n1ccnc1 (configuration not stated) | 12% | -3% | 30% |  |
| CC1Oc2cc(O)c(C(C)(C)C)cc2C(=O)C1n1ccnc1 (configuration not stated) | 32% | 9% | -7% |  |
| Cc1nccn1C1COc2ccc(Cl)cc2C1=O (configuration not stated) | 23% | 14% | 39% |  |
| O=C1c2cc(-c3ccccc3)ccc2CCC1n1ccnc1 (configuration not stated) |  | 2% |  | Change (Rattus norvegicus [4]): 4%; Change (Rattus norvegicus [5]): 8% |
| CC(C)(C)c1cc2c(cc1O)OCC(n1ccnc1)C2=O (configuration not stated) | 97% | 11% | -55% |  |
| CC1Oc2cc(O)ccc2C(=O)C1n1ccnc1 (configuration not stated) | 2% | 3% | -22% |  |
| OC1c2cc(Cl)ccc2OCC1n1ccnc1 (stereo in doubt; 40) |  | 24% |  | Change (Rattus norvegicus [6]): 24%; Inhibition (Rattus norvegicus [7]): 0%; Change (Rattus norvegicus [8]): -36%; Change (Rattus norvegicus [9]): -50%; Inhibition (Rattus norvegicus [10]): 0%; Percent change in HDL cholesterol [11]: 123; Change (Rattus norvegicus [3]; 50 mg/kg): -42% and -19% |
| O=C1c2ccccc2CCC1n1cccn1 (configuration not stated) | -3% | 9% | 52% |  |
| O=C(O)c1ccc2c(c1)C(=O)C(n1ccnc1)CC2 (configuration not stated) |  | -3% |  | Change (Rattus norvegicus [12]): -9%; Change (Rattus norvegicus [13]): -5% |
| O=C1c2cc(Br)ccc2OCC1n1ccnc1 (configuration not stated) | 144% | 23% | -50% |  |
| COc1ccc2c(c1)C(=O)C(n1ccnc1)CC2 (configuration not stated) | 52% | 10% | -40% |  |
| CC1Oc2ccccc2C(=O)C1n1ccnc1 (configuration not stated) | 115% | 15% | -67% |  |
| CC1Cc2ccccc2C(=O)C1n1ccnc1 (configuration not stated) | 102% | 26% | -54% |  |
| COc1ccc2c(c1)OC(C)C(n1ccnc1)C2=O (configuration not stated) | 5% | 2% | 11% |  |
| COc1ccc2c(c1)C(O)C(n1ccnc1)CC2 (configuration not stated) | 88% | 21% | -24% |  |
| Nc1ccc2c(c1)C(=O)C(n1ccnc1)CC2 (configuration not stated) |  | 3% |  | Change (Rattus norvegicus [14]): -24%; Change (Rattus norvegicus [15]): 31%; Inhibition (Rattus norvegicus [7]): 74%; Inhibition (Rattus norvegicus [10]): 0% |
| CCCc1cc2c(cc1OC)OC(C)C(n1ccnc1)C2=O (configuration not stated) |  | 24% |  | Change (Rattus norvegicus [14]): -57%; Change (Rattus norvegicus [15]): 152% |
| CCCCCCCCOC1c2cc(Cl)ccc2OCC1n1ccnc1 (configuration not stated) | 18% |  | 42% |  |
| O=C1c2ccccc2OC(c2cccnc2)C1n1ccnc1 (configuration not stated) | 12% | 4% | -4% |  |
| O=C1c2cc(O)cc(Br)c2OCC1n1ccnc1 (configuration not stated) | 1% | -1% | 2% |  |
| O=C1c2cc(Cl)ccc2OCC1n1cccn1 (configuration not stated) | 13% | 6% | 35% |  |
